# Screening results as filed in PubChem BioAssay.
# ABHD5-PLIN5 inh: blocks binding of human ABHD5 to perilipin-5 | Q00G26+Q8WTS1 | Split G. princeps luciferase complementation, luminescence, 4 h | inhibition, % at 4 µM | hit rate 0.78% among 360,000;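 active = inhibition above the mean inhibition across every tested compound plus 3 SD, cut at about 22% in these data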;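 also: 0% = DMSO only wells and the 100% control is not disclosed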
# Rpn11 inh: inhibitors of human proteasome Rpn11; O00487; human 26S proteasome, Ub4-pepOG fluorescence polarization; 20S core pre-blocked with epoxomicin; inhibition, % at 20 µM; hit rate 0.59% among 360,000; AID 588493;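 active = inhibition at 20 µM, scaled to each plate's controls, above about 33%, limit read from the data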
# Target sequence (O00487 whole entry, looked up): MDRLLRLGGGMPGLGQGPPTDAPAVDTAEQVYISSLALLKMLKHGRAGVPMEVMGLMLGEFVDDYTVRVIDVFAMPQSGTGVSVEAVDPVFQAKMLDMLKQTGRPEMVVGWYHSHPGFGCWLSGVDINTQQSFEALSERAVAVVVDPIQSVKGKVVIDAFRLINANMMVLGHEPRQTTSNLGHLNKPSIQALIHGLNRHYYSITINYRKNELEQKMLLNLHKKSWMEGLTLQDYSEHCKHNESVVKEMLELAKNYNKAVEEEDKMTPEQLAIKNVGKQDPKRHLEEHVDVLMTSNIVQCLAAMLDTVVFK
# XiGFP reactiv: activators of X-chromosome reactivation in mouse fibroblasts | XiGFP mouse fibroblasts, % GFP-positive cells imaging, 3 d; cells co-treated with 5-aza-dC sensitizer; scaled so ellipticine positive control = 100% | activation, % at 7.58 µM | hit rate 0.055% among 360,000 | AID 743238;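 active = mean normalized replicate activation at least 10% and every replicate at or above 10%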;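 also: 0% = median of on-plate neutral control wells and 100% = ellipticine 6 µM median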
#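 Material: XiGFP fibroblasts, SV40-immortalized; Buffer or medium: DMEM containing 5-aza-dC; Compound dosing: single point; Times: 3 days compound exposure.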
# NadD inh: NadD (S. aureus) enzyme inhibition | hit rate 0.78% among 360,000 | inhibition, % at 20 µM | purified NadD enzyme, colorimetric absorbance read-out; in the data active = inhibition above about 26%
# Rin1-Abl PPI inh: human Rin1-Abl interaction inhibition; P00519+Q13671; TR-FRET Rin1/Abl binding, biochemical; inhibition, % at 7.35 µM; hit rate 0.4% among 360,000; AID 588664; in the data active = inhibition above about 5%, passing the limit was not always enough
# ABHD5-PLIN5 conf: confirmation of human ABHD5-PLIN5 interaction inhibitors; hit rate 67% among 2,200; shares compounds with ABHD5-PLIN5 inh; inhibition, % at 4 µM; biochemical ABHD5-PLIN5 interaction, luminescence; in the data active = inhibition above about 23%;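 also: 0% = DMSO vehicle wells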
# HNF4 counter: HNF4 split-luciferase signal hit, counter-screen | shares compounds with ABHD5-PLIN5 inh | HNF4 dimerization, luminescence, biochemical | inhibition, % at 4 µM | hit rate 77% among 2,200 | AID 651674;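 active = mean inhibition across replicate wells exceeding the computed hit threshold, cut at about 13% in these data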;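 also: light from luciferase halves that rejoin when HNF4 fusion proteins dimerize; 0% = DMSO only wells and the 100% control is not given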
# * hit, by the source's call; · = no result given. A selection: hits, their analogues and other compounds. The true share with any hit is near 1.9%.
SMILES,ABHD5-PLIN5 inh,Rpn11 inh,XiGFP reactiv,NadD inh,Rin1-Abl PPI inh,ABHD5-PLIN5 conf,HNF4 counter
O=C(C[C@H]1CC[C@@H](NC(=O)c2cccnc2)[C@H](CO)O1)NCc1ccncn1,·,·,-0.3,·,·,·,·
O=c1[nH]c(/C=C\c2cccc(Cl)c2)nc(O)c1[N+](=O)[O-],51.5*,-4.3,0.0,-0.3,-0.5,87.9*,75.0*
N[C@@H](Cc1ccc(O)c(O)c1)C(=O)O,-3.0,-20.3,-0.1,4.8,9.4,·,·
COc1ccc(CC2=CC(=O)c3ccccc3C2=O)cc1,84.9*,0.1,9.5,-3.4,6.8*,100.3*,107.7*
Cc1cccc(C)c1NC(=O)C(c1ccccc1)n1c(=O)c(-c2ccco2)nc2ccccc21 (stereo unspecified),88.1*,·,0.3,·,·,56.0*,22.6*
CC(=O)Oc1c(Br)cc(N(C(C)=O)S(=O)(=O)c2ccccc2)c2ccccc12,44.5*,8.8,0.0,18.9,2.9,48.4*,14.1*
C[C@H](CO)N1C[C@H](C)[C@H](CN(C)S(=O)(=O)c2cccs2)Oc2ccc(NC(=O)CCC(F)(F)F)cc2C1=O,·,·,1.2,·,·,·,·
CN(C)C(=O)c1cccc(-c2ccc(C3[C@@H]4CN(S(=O)(=O)Cc5ccccc5)C[C@H]3N4)cc2)c1 (stereo partly specified),·,·,0.0,·,·,·,·
CO[C@H]1CN(C)C(=O)c2cc(NC(=O)C3CCCC3)ccc2OC[C@@H](C)N(C(C)=O)C[C@@H]1C,·,·,0.2,·,·,·,·
Cc1ccc(O)c(C(=O)/C=C/c2ccc3c(c2)OCCCO3)c1,31.7*,-3.8,0.8,-6.1,-1.1,66.0*,45.4*
Cc1noc(C)c1NC(=O)N[C@@H]1C=C[C@@H](CC(=O)N2CCCCC2)O[C@@H]1CO,·,·,0.2,·,·,·,·
Cc1cccc(CS(=O)(=O)c2ncc(Cl)c(C(=O)Nc3c(C)cccc3C)n2)c1,74.6*,-8.4,2.4,-1.9,-0.2,89.0*,106.8*
C=C1C(=O)C2=CC1CCC(=O)C1(C)CCC(OC(C)=O)C(C)(C)C1CC2O (stereo unspecified),43.8*,4.0,0.6,-1.7,1.4,57.9*,92.2*
C#CC(=O)N(c1ccc(OC)cc1OC)C(C(=O)NC1CCCC1)c1cccs1 (stereo unspecified),27.7*,-1.4,0.1,8.5,4.0,39.9*,37.9*
CC(C)NC(=S)N/N=C/c1ccc(N2CCOCC2)cc1,-3.7,-0.1,5.1,-2.8,-2.2,·,·
Cc1ccc(-c2csc3ncn(-n4c(C)ccc4C)c(=O)c23)o1,27.0*,6.6,·,19.3,-0.7,6.3,32.8*
O=C(CN1C(=O)S/C(=C\C=C\c2ccccc2)C1=O)Nc1ccc(O)cc1,29.6*,-3.5,·,5.2,0.2,12.2,3.3
CNC[C@H]1Oc2ccc(N(C)C)cc2CC(=O)N(C)C[C@@H]1C,·,·,0.2,·,·,·,·
CCN(CC)C(=O)CSc1ncnc2sccc12,-0.1,-1.4,0.1,2.2,2.9,·,·
O=C(/C=C/c1ccccc1)c1ccc2c(c1)OCO2,29.6*,-5.0,0.1,-2.6,-0.2,49.8*,34.4*
COC(=O)C1=C(C)NC(=S)NC1/C=C/c1ccccc1 (stereo unspecified),-0.4,-6.1,0.0,1.9,3.9,·,·
CCCNC(=O)N1CC(=O)N2[C@H](C1)[C@@H](c1ccc(-c3ccccc3)cc1)[C@@H]2CO,·,·,0.1,·,·,·,·
COc1ccc(C(C(=O)NCc2ccccc2)n2c(=O)c(-c3ccco3)nc3ccccc32)cc1 (stereo unspecified),72.3*,·,0.0,·,·,77.8*,42.0*
CSc1sc(-c2ccnc(SCC(=O)C(C)(C)C)n2)c2c1C(=O)CC(C)(C)C2,23.3*,28.3,0.3,11.2,-3.8,-5.2,-4.8
C[C@@H]1CCCCO[C@H](CN(C)S(C)(=O)=O)[C@@H](C)CN([C@@H](C)CO)C(=O)c2cc(NC(=O)Nc3ccc(F)cc3)ccc2O1,·,·,0.0,·,·,·,·
SMILES,ABHD5-PLIN5 inh,Rpn11 inh,XiGFP reactiv,NadD inh,Rin1-Abl PPI inh,ABHD5-PLIN5 conf,HNF4 counter
CCc1ccccc1NC(=O)CN(C)Cc1c(O)ccc2ccccc12,23.7*,-0.2,0.0,2.3,2.9,45.7*,87.5*
Cc1cc(Sc2nnc(N)s2)c2ccccc2n1,23.2*,0.5,0.2,-3.2,0.6,38.2*,58.1*
Nc1ccccc1C=C1Cc2ccccc2C1=O,11.1,18.8,1.3,-0.1,-4.1,·,·
C[C@H](CO)N1C[C@H](C)[C@H](CN(C)S(=O)(=O)c2ccc(C#N)cc2)Oc2ncc(C#Cc3ccc(C(F)(F)F)cc3)cc2C1=O,·,·,0.0,·,·,·,·
Cc1ccc(C(=O)N/C(=C\c2ccc(-c3ccc(Br)cc3)o2)C(=O)NCCCN(C)C)cc1,35.7*,-14.4,3.2,-1.9,-6.8,21.4,2.2
CN1CCN(CC#CCn2c3ccccc3c3ccccc32)CC1,23.2*,1.8,·,-8.7,-0.5,11.5,1.4
CC(=O)Nc1ccc2c(c1)CC(=O)N(C)C[C@@H](C)[C@H](CN(C)C)O2,·,·,0.0,·,·,·,·
C#CCOCCOCCOCCNc1nc(N2CCN(C(=O)CCCCCCCCCCNC(=O)[C@@H]([C@H](C)O)n3cc(C)nn3)CC2)nc(N2CCN(C(=O)CCCCCCCCCCNC(=O)[C@@H]([C@H](C)O)n3cc(C)nn3)CC2)n1,39.9*,-7.5,0.4,-3.7,1.3,8.3,-12.6
CCCc1nnc(NC(=O)c2nc(S(=O)(=O)Cc3cccc(C)c3)ncc2Cl)s1,27.6*,-3.4,0.7,5.0,6.8,74.5*,42.0*
CC1(C)CC(=O)C(C(C2=C(O)CC(C)(C)CC2=O)c2ccc(O)c([N+](=O)[O-])c2)=C(O)C1,23.5*,-3.1,0.0,-2.5,0.7,72.8*,56.8*
COc1ccc(NCc2nc3ccccc3n2CCOc2ccc(C)cc2)cc1,24.8*,17.3,0.1,12.2,-0.1,6.1,9.6
CC(=O)N(C)C[C@H]1Oc2c(NS(C)(=O)=O)cccc2C(=O)N(C)C[C@@H]1C,·,·,0.2,·,·,·,·
CC(C)C[C@H]1CNC(=S)N1CC1CCCN1C[C@H](Cc1ccccc1)N1C[C@H](Cc2ccccc2)N(CC2CCCCC2)C1=S (stereo partly specified),6.5,-1.4,-0.1,6.5,2.6,·,·
Cc1sc2nc3ccc(NCc4ccco4)nn3c(=O)c2c1C,31.0*,-49.1,·,1.4,-1.7,65.9*,77.4*
CNC[C@H]1OCCCC[C@@H](C)Oc2ccc(NS(=O)(=O)c3ccc(Cl)cc3)cc2C(=O)N([C@@H](C)CO)C[C@H]1C,·,·,0.4,·,·,·,·
Cc1ccc(S(=O)(=O)CCC(=O)c2cccc([N+](=O)[O-])c2)cc1,33.2*,4.2,1.5,2.7,1.0,64.9*,98.0*
COc1ccc(S(=O)(=O)N[C@H]2CC[C@@H](CCn3cc(C(C)C)nn3)O[C@H]2CO)cc1,·,·,0.1,·,·,·,·
O=C1N(Cc2ccccc2)CC2(Br)COCOC12O (stereo unspecified),38.8*,4.7,0.1,1.2,0.8,92.6*,102.2*
